The results in this text go back to PubChem BioAssay AID504382 (The Scripps Research Institute Molecular Screening Center, 2011).

Hit rate of the full screen: of about 2,500 compounds, about 460 (18%) were called active. A selection follows. A number with no mark means an inactive call.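 Rule for the calls: active = mean activation above a cutoff of low control average plus 3 SD from the earlier screen (cut at about 12% in these data); inactive = the rest.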

The nature of this test: IANBD-channel fluorescence artefacts in buffer – biochemical, artefact control for cardiac RTF calcium sensitizer project, confirmation (AID 504382). Particulars: IANBD fluorescence interference counterscreen, EC20 Ca2+, at 7.2 µM, hits give high values, scaled: EC20 calcium 0, EC100 calcium 100. A digest of the protocol: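 Also added: EC20 calcium, 0.472 mM; dosing: single nominal 7.2 µM compound dose, 0.7% DMSO final; timing: 15 min, 25 °C; detection: fluorescence intensity, excitation 480 nm, emission 540 nm; replicates: each compound tested in triplicate wells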
Consider `CCn1c(C(C)NC(C)=O)nc2ccccc21` (stereo unspecified), for which the fluorescence artifact activation is 2.7%.
As for `NC(=O)NC(=O)COC(=O)c1cccc(NS(=O)(=O)/C=C/c2ccccc2)c1`, the figure is 6.11%; as for `COc1ccc(C)cc1NC(=O)C12CCC(C)(C(=O)O1)C2(C)C` (stereo unspecified), 6.57%.
Take `COCc1cc(=O)[nH]c2cc(NC(=O)C(C)(C)CCl)c(C)cc12`: the fluorescence artifact activation is -0.05%.
As for `CC(C)NC(=O)C1CCCN(c2nnc(-n3cccc3)s2)C1` (stereo unspecified), the figure is 316% (active).
As for `COc1ccc(N2C(=O)[C@@H]3[C@H](C2=O)[C@H](C(C)=O)N2c4ccccc4C=C[C@@H]32)cc1`, the figure is 0.08%.
On to `NC(=O)C1CCN(c2ccc3c(c2)S(=O)(=O)c2ccccc2C3=O)CC1`, for which the fluorescence artifact activation was 0.05%.
As for `O=C1CCC(=O)N(O)CCCCCNC(=O)CCC(=O)N(O)CCCCNC(=O)CCC(=O)N(O)CCCCCN1`, the figure is -0.06%; as for `N#CCCN(C(=O)c1ccco1)c1ccccc1`, 1610% (active); as for `CCOc1ccc(CCNC(=O)c2ccc(CNS(=O)(=O)c3ccccc3)cc2)cc1OCC`, 0.06%.
As for `CCOC(=O)C1=C(C)NC(=O)/C1=C\N(C)C`, the figure is 0.04%.
On to `Cc1nn(Cc2c(F)c(F)c(F)c(F)c2F)c(C)c1NC(=O)c1nn(C)c(C)c1Br`, for which the fluorescence artifact activation was 0.14%.
As for `CCCNS(=O)(=O)c1ccc2c(c1)n(C)c(=O)n2C`, the figure is 1.63%; as for `CC1=Nc2ccccc2/C1=C/c1sc(=S)n(-c2cccc(C(=O)O)c2)c1O`, 0.55%; as for `O=C(Oc1ccc2c(c1)O/C(=C\c1ccncc1)C2=O)c1ccccc1`, 33% (active).
As for `O=C(CCN1C(=O)/C(=C/c2ccccc2)SC1=S)NNC(=O)c1cccnc1`, the figure is 0.24%; as for `Cc1cc(C(=O)NNC(=S)NCc2ccccc2)cs1`, -0.07%.
Take `CCC(CC)c1nnc(NC(=O)/C=C/c2ccco2)s1`: the fluorescence artifact activation was 0.09%.
As for `CSc1c(CC(=O)NCCO)n(C)c2ccccc12`, the figure is 4.19%.
As for `N#C/C(=C\c1ccc(N2CCOCC2)o1)C(=O)N1CCOCC1`, the figure is 0.05%; as for `Cc1nnc(SCC(=O)NC(C)(C)C)n1C1CCCCC1`, 10.9%; as for `CCCn1c(N2CCN(CC(=O)c3c[nH]c4ccccc34)CC2)nc2c1c(=O)[nH]c(=O)n2C`, 0.12%.
Consider `O=C(Nc1ccccc1N1CCOCC1)C1CCN(S(=O)(=O)c2ccccc2F)CC1`, for which the fluorescence artifact activation was -0.05%.
As to `CC(=O)NCC(O)c1ccc([N+](=O)[O-])cc1` (stereo unspecified), the fluorescence artifact activation is -0.01%.
As for `N#C/C(=C\c1ccc(Sc2ccc(Cl)cc2)o1)c1nc2ccccc2[nH]1`, the figure is -0.03%; as for `O=c1ccc2c(-c3ccccc3)c3ccc(O)cc3oc-2c1`, 12.3% (active); as for `Cc1cc(=O)oc2cc(OCC(=O)OCC(=O)NC(C)C)ccc12`, -0.02%.
As for `Cc1cccc(/C=N/n2c(-c3ccncc3)n[nH]c2=S)c1`, the figure is 7.13%; as for `O=C1c2ccccc2-c2onc3ccc(Oc4ccccc4)c1c23`, 0.44%.
As for `CC(C)CC[C@@H](O)[C@](C)(O)C1CC[C@@]2(O)C3=CC(=O)[C@@H]4C[C@@H](O)[C@@H](O)C[C@]4(C)C3CC[C@]12C` (stereo partly specified), the figure is 79.3% (active); as for `CCOC(=O)C(=O)Nc1nnc(COc2ccccc2)s1`, -0.01%.
For `CC(=O)OCC[N+](C)(C)C`, the fluorescence artifact activation was 13.6% (active).
As for `Nc1ccc2nc3c(=O)n(C4CCCCC4)c(=O)[nH]c3nc2c1`, the figure is 1.78%; as for `COc1ccccc1N1CCN(C(=O)CCC(=O)O)CC1`, 0.1%; as for `CCc1cc[n+](-c2nc3ccccc3nc2[N-]S(=O)(=O)c2ccc(Br)s2)cc1`, -0.02%.
Take `COC1=C/C(=C/c2c(N)n3cc(C)sc3nc2=O)C=CC1=O`: the fluorescence artifact activation was -0.03%.
As for `COc1cccc2c1C(=O)c1c(O)c3c(c(O)c1C2=O)C[C@](O)(C(C)=O)C[C@H]3O[C@@H]1C[C@@H](N)[C@@H](O)[C@@H](C)O1`, the figure is -0.05%; as for `O/C(=C\c1nc2ccccc2[nH]1)c1cccs1`, 0%; as for `O=c1c2ccccc2nc2n1CCCN2`, 2.97%.
As for `COc1ccc(/C=C2\SC(=O)N(CCC(=O)N3CCN(C)CC3)C2=O)cc1`, the figure is -0.03%; as for `CN(C)/C=C1\C=C2C(=O)c3ccccc3N2C1=O`, 21% (active).
As for `Nc1c(S(=O)(=O)c2ccccc2)c2nc3ccccc3nc2n1Cc1ccco1`, the figure is 22.8% (active); as for `CCOC(=O)c1cnc2c(C)c(Cl)ccc2c1N1CCOCC1`, 28.3% (active).
As for `C#CCN1C(=O)S/C(=C/C=C/c2ccc(N(C)C)cc2)C1=O`, the fluorescence artifact activation is 0.36%.
As for `Cc1cc(S(=O)(=O)Nc2c(C)nn(C)c2C)c(Cl)cc1Cl`, the figure is 0.08%; as for `COc1ccc(CN2CCC(=O)N([C@H](CO)c3ccccc3)CC2)cc1`, 6.01%; as for `Cc1n[nH]c(C)c1N1C(=O)c2cccc3c(N4CCCCCC4)ccc(c23)C1=O`, 0.08%.
On to `CN(/N=C/c1ccc(-c2ccc([N+](=O)[O-])cc2)o1)c1ccccc1`, for which the fluorescence artifact activation was 9.54%.
Take `Cc1ccc(/C=C2/SC(=O)NC2=S)o1`: the fluorescence artifact activation was 6.76%.
In the case of `COc1ccccc1-c1nnc(SCc2nc3ccccc3s2)n1C`, the fluorescence artifact activation was 7.19%.
As for `CC(=O)c1cccc(NC(=S)NC2CCCCC2)c1`, the fluorescence artifact activation is 0.08%.
As for `c1ccc2c(c1)CCCN2Cc1nnc2n1CCCCC2`, the figure is 37% (active); as for `O=C(c1ccc(Nc2cccc(C(F)(F)F)c2)nc1)N1CCCC1`, 55.9% (active).
`O=C(CSc1nc2cc(Cl)ccc2s1)c1cc2ccccc2o1`: the fluorescence artifact activation was 39.2% (active).
As for `NC(=O)CC(NC(=O)Cc1ccc(Cl)cc1)c1ccc(N2CCN(c3ccccn3)CC2)c([N+](=O)[O-])c1` (stereo unspecified), the figure is 51.4% (active).
Turning to `Cc1ccc(C(=O)N(C)CC(=O)Nc2cccc(F)c2)cc1S(=O)(=O)N1CCCCC1`, the fluorescence artifact activation was 0.72%.
As for `C=CCn1cc(/C=C/c2cc[n+](C)cc2)c2ccccc21`, the figure is 0.14%; as for `CC1(C)c2[nH]c3ccccc3c2C[C@H]2C(=O)N(Cc3ccc(F)cc3)C(=O)N21`, 0%; as for `O=C(NCc1ccc(Cl)cc1)C1CCN(c2cnccn2)CC1`, 16% (active).
As for `O=S1(=O)CCOC[C@H](CC2CCCCC2)N1Cc1ccccc1`, the figure is 0.05%; as for `COc1ccc(C(=O)Nc2cc(C(C)=O)c(/C=C/N(C)C)oc2=O)cc1`, 9.8%.
